Key:
Details in all cases: Homo sapiens
[1] = substrate: CCCC[C@@H](C(=O)Nc1ccc2c(C)c(CC(=O)O)c(=O)oc2c1)n1cc([C@@](C)(NC(=O)c2ccsc2)C2CCCCC2)nn1; assay: (§1) Binding affinity to cathepsin S
Outline: (§2)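 Cathepsin S at 0.6 nM in pH 6.1 100 mM sodium phosphate with 100 mM NaCl, 1 mM DTT, 1 mM EDTA and 0.001% Tween-20. Enzyme preincubated 5 min at 37 °C with five inhibitor concentrations (10-90% inhibition), in duplicate. Cbz-Leu-Arg-AMC added at 5 and 2.5 µM, then AMC read (ex 355/em 450 nm) over 5 min. Ki by Dixon method.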

[2] = substrate: CCCC[C@@H](C(=O)Nc1ccc2c(C)c(CC(=O)O)c(=O)oc2c1)n1cc([C@@](C)(NC(=O)c2ccsc2)C2CCC(C)CC2)nn1; assay: as §1; outline: as §2
[3] = substrate: CCCC[C@@H](C(=O)Nc1ccc2c(C)c(CC(=O)O)c(=O)oc2c1)n1cc([C@@](C)(NC(=O)c2ccccc2)C(C)C)nn1; assay: as §1; outline: as §2
[4] = substrate: CCCC[C@@H](C(=O)Nc1ccc2c(C)c(CC(=O)O)c(=O)oc2c1)n1cc([C@@](C)(NC(=O)c2ccccc2)C2CCCCC2)nn1; assay: as §1; outline: as §2
[5] = substrate: CCCC[C@@H](C(=O)Nc1ccc2c(C)c(CC(=O)O)c(=O)oc2c1)n1cc([C@@](C)(NC(=O)c2ccsc2)C(C)C)nn1; assay: as §1; outline: as §2

B1: Cathepsin S (Homo sapiens), P25774 (protein)
chain: MKRLVCVLLVCSSAVAQLHKDPTLDHHWHLWKKTYGKQYKEKNEEAVRRLIWEKNLKFVMLHNLEHSMGMHSYDLGMNHLGDMTSEEVMSLMSSLRVPSQWQRNITYKSNPNRILPDSVDWREKGCVTEVKYQGSCGACWAFSAVGALEAQLKLKTGKLVSLSAQNLVDCSTEKYGNKGCNGGFMTTAFQYIIDNKGIDSDASYPYKAMDQKCQYDSKYRAATCSKYTELPYGREDVLKEAVANKGPVSVGVDARHPSFFLYRSGVYYEPSCTQNVNHGVLVVGYGDLNGKEYWLVKNSWGHNFGEEGYIRMARNKGNHCGIASFPSYPEI
Work on B1 yielded a Km [1] of 13 µM, a Km [2] of 17 µM and a Km [3] of 410 µM. The Km [4] was 57 µM and the Km [5] was 300 µM.

— ChEMBL document CHEMBL1137397, “Identification of selective, nonpeptidic nitrile inhibitors of cathepsin s using the substrate activity screening method” (J Med Chem, 2006)
